Platelet DG rel: platelet dense granule release activity. human platelet-rich plasma, SFLLRN dense granule ATP release, luminescence. inhibition, %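 (compounds screened at 7.5 µM in platelet-rich plasma)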. 0.22% of 300,000 active;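 active = mean replicate score, as percent of positive control, at or above 50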
Rce1 inhib: inhibitors of yeast Ras-converting enzyme; Q03530; yeast membranes, quenched prenylated peptide cleavage fluorescence; calls only; 0.27% of 290,000 active;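 active = fall in fluorescence gain of 50% or more versus controls, with final raw signal at or below 3038400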;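 also: plate controls were neutral control wells for no effect and wells lacking membranes for full effect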
Target sequence (Q03530 whole entry, looked up): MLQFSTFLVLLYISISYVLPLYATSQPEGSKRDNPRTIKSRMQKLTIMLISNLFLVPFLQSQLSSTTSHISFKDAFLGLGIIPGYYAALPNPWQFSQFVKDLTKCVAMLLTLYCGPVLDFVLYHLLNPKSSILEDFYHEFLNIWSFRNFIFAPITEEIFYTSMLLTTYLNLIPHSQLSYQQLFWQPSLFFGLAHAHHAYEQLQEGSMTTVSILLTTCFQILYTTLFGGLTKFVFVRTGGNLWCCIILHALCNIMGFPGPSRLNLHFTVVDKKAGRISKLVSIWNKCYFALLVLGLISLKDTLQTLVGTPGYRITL
VLA-4 inh: inhibition in a human VLA-4 binding assay; VLA-4 expressing cells, ligand binding flow cytometry; AID 2557; P13612; inhibition, % (about 7 µM as worked out from the volumes in the protocol); 0.2% of 330,000 active; in the data active = inhibition above about 50%
TAAR1 agonist: human TAAR1 agonism; Q96RJ0; CHO RD-HGA16 TAAR1, Fluo-8 calcium fluorescence; vehicle wells 0%, saturating PEA agonist 100%; activation, % at 3 µM; 0.99% of 360,000 active;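 active = activation above the mean activation of all test compounds in the run plus 3 SD, cut at about 38% in these data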
Target sequence (Q96RJ0 whole entry, looked up): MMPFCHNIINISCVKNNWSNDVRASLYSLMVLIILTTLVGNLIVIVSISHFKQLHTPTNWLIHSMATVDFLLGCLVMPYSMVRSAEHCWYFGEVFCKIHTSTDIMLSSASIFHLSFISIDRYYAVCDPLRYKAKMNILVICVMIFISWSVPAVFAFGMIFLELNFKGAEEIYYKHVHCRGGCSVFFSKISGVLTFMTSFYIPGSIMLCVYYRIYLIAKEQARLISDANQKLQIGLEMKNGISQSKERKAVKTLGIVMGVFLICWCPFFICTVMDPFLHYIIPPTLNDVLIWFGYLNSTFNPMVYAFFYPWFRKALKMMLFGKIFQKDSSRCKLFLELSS
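Benchmarks: low control DMSO, high control PEA (EC100); System: CHO RD-HGA16 cells carrying human TAAR1 plus Gα16; Detection: Fluo-8 fluorescence, 5 s baseline then 140 s kinetic read; Schedule: 17-24 h plating, Fluo-8 75 min 37 °C, 30 min RT; Read-out basis: % activation from peak over basal fluorescence ratio, DMSO-to-PEA scaled.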
TAAR1 antagonist: human TAAR1 antagonism; inhibition, % at 3 µM; CHO RD-HGA16 TAAR1, Fluo-8 calcium fluorescence, antagonist; Q96RJ0; 1.5% of 360,000 active;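 active = inhibition above a per-plate cutoff, the mean inhibition of test compounds on that plate plus 3 SD, cut at about 49% in these data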;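 also: 0% = DMSO plus EC80 beta-PEA response and 100% = DMSO alone without agonist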
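Assay system: RD-HGA16 CHO cells with stable hTAAR1 and Gα16 / Reagent: EC80 β-phenethylamine stimulus / Doses: 3 µM, single point / Timing: dye loading 75 min at 37 °C, then 30 min room temperature / Measured by: Fluo-8 intracellular calcium dye fluorescence, real-time kinetic reads / Controls: vehicle wells and EC80 agonist wells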
* hit, by the source's call; i = inactive; . = no result shown; + = active, no number. A selection: hits, their analogues and other compounds. The true share with any hit is near 2.6%.

SMILES | Platelet DG rel | Rce1 inhib | VLA-4 inh | TAAR1 agonist | TAAR1 antagonist
Cc1nc(N2CCOCC2)c2cc(-c3ccccc3)sc2n1 | 37 | + | -2 | -1 | 2
COc1ccc(S(=O)(=O)N(CC(=O)N2CCCC2)Cc2ccccc2)cc1 | -1 | + | 1 | 6 | -8
CCOC(=O)CN1C(=O)S/C(=C/C=C/c2ccc(N(C)C)cc2)C1=O | -1 | i | i | 45* | 30
CCC1(c2ccccc2)NC(=O)N(CC(=O)N(CC(=O)Nc2ccccc2C(F)(F)F)Cc2ccco2)C1=O (centres undefined) | 6 | i | 2 | 44* | 18
CCc1ccc(Nc2n[n+](-c3ccccc3)c(-c3cc(OC)c(OC)cc3Br)s2)cc1 | -1 | i | -8 | 15 | 7
O=C1NC(c2ccccc2)N=C2Oc3ccccc3C=C12 (centres undefined) | . | . | . | 4 | 4
COc1ccc(CNC(=O)c2cc(S(=O)(=O)N3CCOCC3)cn2C)cc1 | -28 | i | 27 | 0 | 10
Cc1cccc(N2CCN(C(=O)C3CCN(c4ncnc5c4nc4n5CCCCC4)CC3)CC2)c1C | 28 | i | -1 | 11 | -5
COc1ccc(S(=O)(=O)N2CCCCC2)cc1NC(=O)C1COc2ccccc2O1 (centres undefined) | 4 | i | 0 | 5 | 58*
CC1=C(C(=O)OCc2ccccc2)C(c2ccc(-c3ccccc3)cc2)NC(=O)N1CCCC(=O)O (centres undefined) | -8 | + | . | 10 | 33
O=C(c1ccc(COc2ccc(Cl)cc2)o1)N1CCN(Cc2ccc3c(c2)OCO3)CC1 | -3 | i | 9 | 6 | 52*
CN(C)c1ccc(-c2csc(C(O)c3cccc(Cl)c3)n2)cc1 (centres undefined) | . | . | . | 52* | 73*
CCOc1ccccc1CNS(=O)(=O)c1ccc(-c2cnc(C3CC3)o2)cc1 | -3 | i | i | 4 | 58*
CSc1ccc(Cl)c(C(=O)NCCOc2cc(C(C)C)ccc2C)c1 | -2 | i | -3 | 5 | 49*
CN(Cc1ccccc1)C(=O)[C@@H]1CCCN1 | . | . | . | 0 | -6
COc1cccc(/C=N/NC(=O)c2ccc(OCc3cccc(Br)c3)cc2)c1 | 1 | i | 0 | 0 | 52*
O=C(NCCN1CCN(Cc2ccccc2)CC1)Nc1cc(Cl)cc(Cl)c1 | -9 | i | 20 | 44* | 23
COc1cc(C(c2sc3nc(C)nn3c2O)N2CCN(c3ccccc3)CC2)cc(OC)c1OC (centres undefined) | -1 | i | 31 | 1 | -16
C=CCn1c(SCc2c(C)noc2C)nc2ccccc2c1=O | 0 | i | 15 | 5 | 13
O=C(CN1C(=O)C(=O)N(C2CCCC2)C1=O)NCCc1ccc(F)cc1 | . | . | 0 | 4 | -16
Cc1ccc(-n2nc3c(=O)n(CCCC(=O)NCc4ccccc4C)nc(C)c3c2C)cc1 | -7 | i | 10 | -2 | -30
O=C(CC[C@H]1O[C@@H](n2ccc(=O)[nH]c2=O)[C@H](O)[C@@H]1O)NCCCc1ccccc1 | . | . | . | 1 | -8
CCN1CC2=C(OC(N)=C(C#N)C2c2cccs2)/C(=C/c2cccs2)C1 (centres undefined) | 5 | i | -7 | 18 | 34
NS(=O)(=O)c1ccc(CCNC(=O)c2ccc3ccccc3n2)cc1 | 0 | + | 40 | 4 | -20
NC(Cc1ccccc1)c1csc(Nc2ccc(C(=O)c3ccccc3)cc2)n1 (centres undefined) | . | . | . | 54* | 27
SMILES | Platelet DG rel | Rce1 inhib | VLA-4 inh | TAAR1 agonist | TAAR1 antagonist
Cc1cnc(C(=O)OCC(=O)NCc2ccc(Cl)cc2)cn1 | . | . | -5 | 3 | 8
COc1cc(-c2nc3ccccn3c2/N=C/c2cc(OC)c(OC)c(OC)c2)ccc1O | 8 | + | -8 | 0 | -13
COc1cccc(-c2nc(-c3ccc(NC(=O)c4cccs4)cc3)no2)c1 | 6 | i | -2 | 6 | 51*
Cc1cccc(N2CCN(C(=O)C3CCN(c4ncnc5c4nc4n5CCCCC4)CC3)CC2C)c1 (centres undefined) | 2 | i | 16 | 13 | 49*
Cc1cc(N)c2cc(NC(=O)/C=C/c3ccccc3Cl)ccc2n1 | 0 | + | 20 | . | .
COc1ccccc1NC(=O)c1ccc2c(c1)C(=O)N(Cc1ccco1)C2=O | . | i | 6 | 1 | -11
O=C(CSc1ncnc2c1cnn2CCc1ccccc1)Nc1cccc(C(F)(F)F)c1 | -1 | i | 17 | 15 | 60*
COc1cccc(C(=O)OCC(=O)N2CCC(Cc3ccccc3)CC2)c1OC | . | . | 11 | 4 | 4
CC1=CC(=O)C=C(C)C1=NOS(=O)(=O)c1ccccc1 | 4 | i | . | 19 | 52*
Cc1ccc(NC(=O)Cn2cnc(C(=O)Nc3ccc(C)c(C)c3)n2)cc1C | . | . | . | 0 | 1
COc1ccc(C2=Nn3c(nnc3-c3ccccc3F)SC2)cc1OC1CCCC1 | . | . | 4 | 3 | 66*
COc1ccc(NC(=O)CC2C(=O)N(Cc3ccccc3)C(=S)N2CCN2CCOCC2)cc1 (centres undefined) | 21 | i | -3 | 6 | -21
c1ccc(Nc2nc3ccccc3n3nnnc23)cc1 | -1 | i | -48 | 5 | -23
Cc1ccc([N+](=O)[O-])cc1NC(=O)C(Sc1ccccc1)c1ccccc1 (centres undefined) | 4 | i | 2 | 2 | 52*
S=C1Nc2ccccc2CS1 | . | . | . | 2 | -8
COCCCNC(=O)C[C@@H]1C[C@@]2(C(=O)OC)CCCCC=C2N(Cc2ccco2)C1=O | . | . | . | 0 | 3
c1ccc(N2CCN(c3ncnc4c3oc3ccccc34)CC2)cc1 | -11 | i | -2 | 15 | 49*
C=CCn1c2ccccc2c2nnc(SCCCn3c(=O)[nH]c4ccccc43)nc21 | . | . | . | 10 | 56*
CC(=O)Nc1cccc(-c2cc3c(c4c2ccn4C)C2CCC3O2)c1 (centres undefined) | . | . | . | -1 | -4
Oc1ccccc1/C=N/Nc1nccnc1Cl | 2 | i | 9 | 41* | -15
COc1ccc(NS(=O)(=O)c2ccc3c(c2)n(C)c(=O)n3C)cc1 | -4 | i | -7 | 0 | -1
C[C@H](NC(=O)c1ccccc1)C(=O)OCC(=O)Nc1ccc2c(c1)OCO2 | . | . | 1 | 1 | 49*
C[C@H]1CN([C@@H](C)CO)C(=O)CCCn2nncc2CO[C@@H]1CN(C)Cc1cccc(O)c1 | . | . | . | 2 | 1
O=C(O)c1ccc(Nc2cc(Cl)c3nonc3c2[N+](=O)[O-])cc1 | 0 | . | 12 | 4 | 1
CC(=O)Nc1cc(-c2ccc(F)cc2)cn2c(-c3ccc(F)cc3)cnc12 | . | . | . | 1 | 33
O=C(NC1CCCC1)C(c1ccsc1)N(Cc1ccccc1)C(=O)Cc1cccs1 (centres undefined) | -1 | i | 17 | 6 | 52*
O=C(O)CNc1ccccc1C(=O)O | -3 | + | 7 | 10 | -17
CC(C)(C)OC(=O)N1CCCC(C(=O)Nc2cccc(C(=O)NCCCc3ccccc3)c2)C1 (centres undefined) | . | . | . | 10 | 49*
CC1(c2ccc(OC(F)F)cc2)NC(=O)N(CC(=O)Nc2ccc(N3CCCCC3)cc2)C1=O (centres undefined) | -14 | i | -2 | 50* | 44

Source: PubChem BioAssay
